Columns and labels:
Escherichia coli [1] = assay: Inhibition of Escherichia coli beta-lactamase TEM-171 assessed as initial hydrolysis rate of substrate CENTA at 100 uM by UV spectrophotometric method (reference value: 0.74 +/- 0.11 uM/s)
Summary of the method: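 TEM-171 β-lactamase at 10 nM. Substrate and each inhibitor were tested at one fixed concentration. The initial rate V0 of substrate hydrolysis was recorded. The relative activity decrease (%) was calculated from V0 with inhibitor versus V0 of the enzyme-only control.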

Escherichia coli [2] = assay: Inhibition of Escherichia coli beta-lactamase TEM-171 using CENTA as substrate at 100 uM by UV spectrophotometric method relative to control
Summary of the method: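 Substrate and each inhibitor were tested at one fixed concentration. The initial rate V0 of substrate hydrolysis was recorded. The relative activity decrease (%) was calculated from V0 with inhibitor versus V0 of the enzyme-only control.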

Structure (SMILES) | V0 (Escherichia coli [1]) | inhibition (Escherichia coli [2])
O=C(O)c1ccc(NC(=S)Nc2ccc(Oc3ccccc3)cc2)cc1 | 0.59 µM/s | 20.3%
O=C(O)CCCC(=O)Nc1ccc(Oc2ccc(Cl)cc2Cl)cc1 | 0.51 µM/s | 31%
O=C(O)c1ccc(NC(=S)Nc2ccc(Oc3ccc(Cl)cc3)cc2)cc1 | 0.53 µM/s | 28.4%
O=C(O)CCC(=O)Nc1ccc(Oc2ccccc2)cc1 | 0.73 µM/s | 1.4%
O=C(O)c1ccc(NC(=S)Nc2ccc(Oc3ccc(Cl)cc3Cl)cc2)cc1 | 0.37 µM/s | 50%
O=C(O)CCCC(=O)Nc1ccc(Oc2ccc(Br)cc2)cc1 | 0.53 µM/s | –

The remaining lines, values ahead:

V0 (Escherichia coli [1]) | inhibition (Escherichia coli [2]) | Structure (SMILES)
0.46 µM/s | 38% | O=C(O)CCC(=O)Nc1ccc(Oc2ccc(Cl)cc2Cl)cc1
0.73 µM/s | 1.4% | O=C(O)CCCC(=O)Nc1ccc(Oc2ccccc2)cc1
0.7 µM/s | 5.4% | O=C(O)CCC(=O)Nc1ccc(Oc2ccc(Cl)cc2)cc1
0.53 µM/s | 28% | O=C(O)CCC(=O)Nc1ccc(Oc2ccc(Br)cc2)cc1
0.51 µM/s | 31% | O=C(O)C(=O)Nc1ccc(Oc2ccc(Cl)cc2Cl)cc1
0.73 µM/s | 1.4% | O=C(O)CCCC(=O)Nc1ccc(Oc2ccc(Cl)cc2)cc1
